This note sets out measurements from ChEMBL document CHEMBL1944568, “Synthesis and biological evaluation of benzo[d]imidazole derivatives as potential anti-cancer agents” (Bioorg Med Chem Lett, 2012).

Calls of active or inactive are those of the source. The rule behind the calls is not given here.

The test system of experiment [1] is HCT-116. As to the kind of experiment: Cytotoxicity against human HCT116 cells after 48 hrs by MTT assay. It counts as functional. The following applies: HCT-116, 48 h.
Experiment [2] concerns MCF7. Kind of experiment: Cytotoxicity against human MCF7 cells after 48 hrs by MTT assay. It counts as functional. The following applies: MCF7, 48 h. On the technique in general: Tetrazolium dyes change colour on reduction, which living cells bring about.
Experiment [3] has as its system MCF7. Kind of experiment: Ratio of DRB GI50 to compound GI50 for human MCF7 cells. It counts as functional.
Experiment [4] concerns HCT-116. Kind of experiment: Ratio of DRB GI50 to compound GI50 for human HCT116 cells. The experiment is classed as functional.
A further experiment deals with CDK9/cyclin T1 (Homo sapiens, UniProt P50750). Kind of experiment: Inhibition of CDK9/CyclinT1. The experiment is classed as protein-complex assay.
For experiment [5], the system named is HCT-116. As to the kind of experiment: Induction of apoptosis in human HCT116 cells assessed as caspase-3 activation at GI50 after 24 hrs. It counts as functional, cell-based. The essentials: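 HCT-116 cells exposed for 24 h at the respective GI₅₀ or 5×GI₅₀ concentration, with a DMSO control, then assayed for caspase-3 activity. Data are mean ± s.d. of two independent experiments, and significance versus DMSO was set at p <0.05.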

The test system of experiment [6] is HCT-116. Kind of experiment: Cell cycle arrest in human HCT116 cells at 5 times GI50 after 24 hrs by AnnexinV/PI staining-based flow cytometry. The experiment is classed as functional. For orientation: Flow cytometry measures light scatter and fluorescence of single cells or particles in a stream.
Experiment [7] has as its system HCT-116. As to the kind of experiment: Induction of apoptosis in human HCT116 cells assessed as at 5 times GI50 after 24 hrs by AnnexinV/PI staining-based flow cytometry.
The subject of experiment [8] is HCT-116. Kind of experiment: Cell cycle arrest in human HCT116 cells assessed as accumulation at G2/M phase at 5 times GI50 after 24 hrs by […]PI staining-based flow cytometry. It counts as functional.
Experiment [9] relates to HCT-116. Kind of experiment: Induction of apoptosis in human HCT116 cells assessed as early apoptosis cells at 5 times GI50 after 24 hrs by AnnexinV/PI staining-based flow cytometry. The experiment is classed as functional. The essentials: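 HCT-116 cells were treated for 24 h alongside a DMSO control, stained with annexin V/PI and analysed by flow cytometry. Early apoptotic cells were scored as AnnV+/PI−, and late apoptotic cells as AnnV+/PI+. Values are mean ± s.d.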

The target of experiment [10] is Cyclin-dependent kinase 9 (Homo sapiens) (UniProt P50750). As to the kind of experiment: Inhibition of CDK9 in human HCT116 cells assessed as reduction in MDM2 protein level at GI50 after 24 hrs by Western blot analysis. It counts as cell-based. The settings on record: HCT-116. In general terms: A western blot detects proteins with antibodies after separation by electrophoresis.

Experiment [11] has the same target. Kind of experiment: Inhibition of CDK9-mediated phosphorylation of RNA polymerase 2 at Ser2 in human HCT116 cells at GI50 after 24 hrs by Western blot analysis. It counts as cell-based. The following applies: HCT-116. The essentials: (§1)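 Western blot of HCT-116 cells after 24 h treatment across a concentration series, probing RNAPII CTD pSer-2 with β-actin as the internal loading control.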

Experiment [12] has the same target. Kind of experiment: Inhibition of CDK9 in human HCT116 cells assessed as reduction in Mcl-1 protein level at GI50 after 24 hrs by Western blot analysis. It counts as cell-based. The settings on record: HCT-116.
For experiment [13] the target is unchanged. As to the kind of experiment: Inhibition of CDK9-mediated phosphorylation of RNA polymerase 2 at Ser2 in human HCT116 cells after 24 hrs by Western blot analysis. The experiment is classed as cell-based. The settings on record: HCT-116. The essentials: as §1
Experiment [14] concerns the target Cyclin-dependent kinase 2/cyclin A (Homo sapiens) (UniProt P24941+P20248+P78396). Kind of experiment: Inhibition of CDK2/Cyclin A. The experiment is classed as protein-complex assay.

Cyclin-dependent kinase 9 (Homo sapiens), sequence (P50750 whole entry): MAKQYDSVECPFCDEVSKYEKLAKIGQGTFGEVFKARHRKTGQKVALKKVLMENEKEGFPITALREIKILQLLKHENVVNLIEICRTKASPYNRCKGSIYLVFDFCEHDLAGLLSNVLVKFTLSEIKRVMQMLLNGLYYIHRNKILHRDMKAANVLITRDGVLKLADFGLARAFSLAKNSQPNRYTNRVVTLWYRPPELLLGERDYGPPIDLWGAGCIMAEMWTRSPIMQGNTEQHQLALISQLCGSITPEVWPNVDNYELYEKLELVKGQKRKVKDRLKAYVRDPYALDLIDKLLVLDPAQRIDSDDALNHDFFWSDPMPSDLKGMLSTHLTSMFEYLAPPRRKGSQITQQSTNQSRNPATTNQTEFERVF
CDK9/cyclin T1, sequence (O60563 whole entry): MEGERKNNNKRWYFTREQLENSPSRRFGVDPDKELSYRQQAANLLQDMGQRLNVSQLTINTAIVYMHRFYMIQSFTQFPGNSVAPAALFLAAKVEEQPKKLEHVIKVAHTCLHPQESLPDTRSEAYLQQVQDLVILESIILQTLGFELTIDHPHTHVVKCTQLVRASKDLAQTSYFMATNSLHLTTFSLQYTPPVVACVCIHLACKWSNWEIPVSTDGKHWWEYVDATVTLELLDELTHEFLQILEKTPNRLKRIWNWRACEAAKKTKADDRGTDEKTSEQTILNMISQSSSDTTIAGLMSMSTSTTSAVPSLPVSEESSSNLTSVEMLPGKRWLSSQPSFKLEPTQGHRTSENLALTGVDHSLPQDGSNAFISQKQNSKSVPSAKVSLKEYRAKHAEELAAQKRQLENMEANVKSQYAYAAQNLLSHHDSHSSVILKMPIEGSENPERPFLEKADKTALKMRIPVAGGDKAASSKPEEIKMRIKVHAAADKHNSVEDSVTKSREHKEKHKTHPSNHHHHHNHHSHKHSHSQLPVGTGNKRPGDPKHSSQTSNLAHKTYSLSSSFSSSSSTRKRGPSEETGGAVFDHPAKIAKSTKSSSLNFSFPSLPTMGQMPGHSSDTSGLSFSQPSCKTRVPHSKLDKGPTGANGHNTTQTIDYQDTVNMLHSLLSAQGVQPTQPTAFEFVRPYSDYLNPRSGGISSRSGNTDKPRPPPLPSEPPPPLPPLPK
CDK9/cyclin T1, sequence (P50750 whole entry): as the sequence (P50750 whole entry) above

For `Clc1cc2nc(-c3ccccc3Cl)[nH]c2cc1Cl`, the 50% growth inhibitory concentration (GI50) in the experiment with HCT-116 [1] was found to be 23 µM; in the experiment on MCF7 [2], 22 µM.
Consider `FC(F)(F)c1nc2cc(Cl)c(Cl)cc2[nH]1`, for which the RatioGI50 in the experiment on MCF7 [3] stood at 6; with HCT-116 [4] it was 3.5. The GI50 with HCT-116 [1] stood at 7 µM; in the experiment with MCF7 [2] it was 6 µM.
On to `FC(F)(F)c1nc2cc(Cl)c(Cl)cc2n1Cc1ccccc1`, for which the GI50 in the experiment on HCT-116 [1] worked out at 8.6 µM; in the experiment with MCF7 [2], 8.7 µM.
As for `CS(=O)(=O)c1nc2cc(Cl)c(Cl)cc2n1C1CCCC1`, the GI50 in the experiment on HCT-116 [1] and in the experiment with MCF7 [2] was 0.6 µM in each case. On CDK9/cyclin T1, this molecule returned a Ki of over 5 µM. Besides, the result with HCT-116 [5] was Active. In addition, in the experiment with HCT-116 [6], the outcome was inactive. Also, in the experiment with HCT-116 [7], the Activity is reported as under 7%.
As for `COc1cc2ncn([C@@H]3O[C@H](CO)[C@@H](O)[C@H]3O)c2cc1OC`, the GI50 with HCT-116 [1] and with MCF7 [2] was over 100 µM in each case.
For `C=CCn1c(C(F)(F)F)nc2cc(Cl)c(Cl)cc21`, the GI50 in the experiment with HCT-116 [1] came out at 89.2 µM; in the experiment on MCF7 [2], 87 µM.
Turning to `FC(F)(F)c1nc2cc(Cl)c(Cl)cc2n1CC1CC1`, the GI50 in the experiment with HCT-116 [1] is 61.3 µM; in the experiment on MCF7 [2], 60.2 µM.
Consider `FC(F)(F)c1nc2cc(Cl)c(Cl)cc2n1C1CCCC1`, for which the results for the GI50 in the experiment with HCT-116 [1] and in the experiment with MCF7 [2] were 22 µM and 21 µM, respectively.
The corresponding values for `OC[C@H]1O[C@@H](n2cnc3cc(F)c(F)cc32)[C@H](O)[C@@H]1O` are 67 µM and 57.9 µM.
On the same counts, the results for `CCn1c(C(F)(F)F)nc2cc(Cl)c(Cl)cc21` are 95.3 µM and 72.9 µM.
With `Cc1cc2nc(C(F)(F)F)[nH]c2cc1C`, the GI50 came out at 56 µM with HCT-116 [1] and 17 µM with MCF7 [2].
On the same counts, the results for `Clc1cc2ncn(C3CCCC3)c2cc1Cl` are 37 µM and 42 µM.
The corresponding values for `CC(C)n1c(C(F)(F)F)nc2cc(Cl)c(Cl)cc21` are 81.9 µM and 70.5 µM.
The corresponding values for `O=[N+]([O-])c1ccccc1Cn1c(C(F)(F)F)nc2cc(Cl)c(Cl)cc21` are 5.9 µM and 1.5 µM.
Regarding `Nc1ccccc1Cn1c(C(F)(F)F)nc2cc(Cl)c(Cl)cc21`, the GI50 is 26.1 µM with HCT-116 [1] and 55.6 µM in the experiment on MCF7 [2].
The corresponding values for `Cn1c(C(F)(F)F)nc2cc(Cl)c(Cl)cc21` are 56 µM and 39 µM.
Consider `CCc1nc2cc(Cl)c(Cl)cc2[nH]1`, for which the GI50 stood at 46 µM in the experiment with HCT-116 [1] and 48 µM with MCF7 [2].
On the same counts, the results for `CCc1nc2ccccc2n1[C@@H]1O[C@H](CO)[C@@H](O)[C@H]1O` are 70.6 µM and 71.3 µM.
Take `OC[C@H]1O[C@@H](n2cnc3cc(Cl)c(Cl)cc32)[C@H](O)[C@@H]1O` [DICHLORORIBOBENZIMIDAZOLE]: the result in the experiment on HCT-116 [8] and in the experiment on HCT-116 [5] was Active. Besides, the figures for the GI50 with HCT-116 [1] and in the experiment on MCF7 [2] were 25 µM and 36 µM, respectively. In the experiment with HCT-116 [9], the Activity is recorded as 20%.
As to `Clc1cc2nc[nH]c2cc1Cl`, the GI50 in the experiment on HCT-116 [1] was determined as 66 µM; in the experiment with MCF7 [2], 73 µM.
On the same counts, the results for `Cc1cc2nc[nH]c2cc1C` [DIMEDAZOL] are 51 µM and 20 µM.
`C[S+]([O-])c1nc2cc(Cl)c(Cl)cc2n1C1CCCC1` (stereo not drawn): the GI50 with HCT-116 [1] and in the experiment with MCF7 [2] was 0.5 µM throughout. In addition, the Ki at CDK9/cyclin T1 was over 5 µM. Also, the result in the experiment on HCT-116 [5] was Active. Also, the result in the experiment with HCT-116 [6] was inactive. In addition, the Activity in the experiment with HCT-116 [7] is under 7%.
On to `O=[N+]([O-])c1cccc(Cn2c(C(F)(F)F)nc3cc(Cl)c(Cl)cc32)c1`, for which the GI50 in the experiment with HCT-116 [1] stood at 22.8 µM; in the experiment on MCF7 [2], 60 µM.
On the same counts, the results for `FC(F)(F)c1cccc(Cn2c(C(F)(F)F)nc3cc(Cl)c(Cl)cc32)c1` are 50.5 µM and 68 µM.
On the same counts, the results for `CC(C)c1nc2cc(Cl)c(Cl)cc2[nH]1` are 52 µM and 57 µM.
The corresponding values for `CCc1nc2cc(Cl)c(Cl)cc2n1C1CCCC1` are 38 µM and 52 µM.
Turning to `Cc1nc2cc(Cl)c(Cl)cc2n1C1CCCC1`, the inhibition entry in experiment [10], in experiment [11] and in [12] was “Active” each time. Also, the GI50 in the experiment with HCT-116 [1] came to 13 µM; in the experiment with MCF7 [2], 40 µM. In addition, the inhibition result in experiment [13] was “Dose-dependent effect”. The same molecule came in with a Ki at CDK9/cyclin T1 of 1.51 µM. The outcome in the experiment with HCT-116 [5] was Active. The inhibition result in experiment [14] was “inactive”. For the same molecule, the outcome in the experiment with HCT-116 [6] was inactive. The Activity with HCT-116 [9] was over 17%.
For the molecule `CC(C)c1nc2cc(Cl)c(Cl)cc2n1C1CCCC1`, the GI50 in the experiment with HCT-116 [1] stood at 9 µM; in the experiment on MCF7 [2], 43 µM. The molecule also showed a Ki at CDK9/cyclin T1 of 3.33 µM. Also, the inhibition entry in experiment [14] is “inactive”.
Turning to `Fc1ccccc1-c1nc2cc(Cl)c(Cl)cc2[nH]1`, the GI50 stood at 56.5 µM in the experiment on HCT-116 [1] and 47.5 µM in the experiment with MCF7 [2].
On the same counts, the results for `FC(F)(F)c1ccc(Cn2c(C(F)(F)F)nc3cc(Cl)c(Cl)cc32)cc1` are 19 µM and 17 µM.
The corresponding values for `Cc1nc2cc(Cl)c(Cl)cc2[nH]1` are 51 µM and 28 µM.
On the same counts, the results for `O=[N+]([O-])c1ccc(Cn2c(C(F)(F)F)nc3cc(Cl)c(Cl)cc32)cc1` are 81.6 µM and 97.3 µM.
For the molecule `Nc1cccc(Cn2c(C(F)(F)F)nc3cc(Cl)c(Cl)cc32)c1`, the figures for the GI50 in the experiment with HCT-116 [1] and in the experiment with MCF7 [2] were 22.6 µM and 77.5 µM, respectively.
Consider `CSc1nc2cc(Cl)c(Cl)cc2n1C1CCCC1`, for which the figures for the GI50 with HCT-116 [1] and in the experiment with MCF7 [2] were 2.9 µM and 3.9 µM, respectively. Also, the Ki on CDK9/cyclin T1 was over 5 µM.

Broadly, the GI50 is the concentration giving 50% growth inhibition. High values mean lower sensitivity of the cells, low ones greater sensitivity of the cells. One may read the Ki as a dissociation constant, usually derived from enzyme kinetics or from competition with a known ligand. A higher Ki goes with weaker binding.
